Source: PubChem (Johns Hopkins Ion Channel Center)
KCNQ1 inh – inhibitors of human KCNQ1 channel, primary screen, cell-based, thallium flux, high-throughput. Potassium voltage-gated channel subfamily KQT member 1 (Homo sapiens), P51787. CHO-K1 KCNQ1, FluxOR thallium flux fluorescence; active compounds read high. B-score at 10 µM. 310,000 tested, 1.3% active;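 active = compounds whose thallium flux B-score, printed positive for inhibition, exceeds three library SD while starting fluorescence stays within three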;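 note: channel opened by potassium depolarization with thallium stimulus after 20 min compound exposure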
Kir21 inh – inhibitors of mouse Kir2.1 inward-rectifier potassium channel; Inward rectifier potassium channel 2 (Mus musculus), P35561; HEK293-Kir2.1, FluxOR thallium flux fluorescence; active compounds read low; B-score at 10 µM; 310,000 tested, 0.85% active;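 active = fluorescence ratio B-score at or below minus 3 SD of library scores, with starting-brightness B-score within 2 SD, cut at about -4.2 in these data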;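 note: channel flux triggered by added potassium and thallium sulfate stimulus; B-score of peak minus minimum fluorescence over baseline after thallium stimulus; more negative B-score means stronger Kir2.1 block with less thallium influx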
Target sequence (P35561 whole entry, looked up): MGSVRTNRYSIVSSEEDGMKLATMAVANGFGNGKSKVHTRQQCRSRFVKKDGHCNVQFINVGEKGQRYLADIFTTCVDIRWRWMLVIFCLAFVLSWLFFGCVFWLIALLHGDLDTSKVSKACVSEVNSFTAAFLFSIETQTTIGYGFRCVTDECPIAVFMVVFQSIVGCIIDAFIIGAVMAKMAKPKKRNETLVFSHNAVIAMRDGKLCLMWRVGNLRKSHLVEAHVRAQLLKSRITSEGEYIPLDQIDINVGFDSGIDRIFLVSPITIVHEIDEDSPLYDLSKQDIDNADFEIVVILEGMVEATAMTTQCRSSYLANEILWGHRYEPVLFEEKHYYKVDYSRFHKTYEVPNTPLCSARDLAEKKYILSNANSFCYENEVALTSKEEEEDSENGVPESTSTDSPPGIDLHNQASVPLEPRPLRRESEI
hERG protect – hERG rescue from dofetilide block, primary screen, cell-based, CHO-hERG, FluxOR thallium flux, dofetilide IC70 | 310,000 tested, 0.51% active | AID 1511, 2009 | dofetilide IC70 present | activation (rescue from dofetilide block), less the hit threshold, % at 10 µM | Voltage-gated inwardly rectifying potassium channel KCNH2 (Homo sapiens), Q12809;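 active = activation above the mean of controls blocked by dofetilide plus 5 SD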;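 note: thallium influx through hERG after potassium depolarization seen as dye fluorescence rise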
KCNK9 inh – KCNK9 potassium channel inhibitors, primary screen, HEK293 cells, thallium flux | FluxOR thallium flux fluorescence; active compounds read low | AID 488922, 2010 | B-score at 10 µM | 310,000 tested, 1.2% active;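 active = ratio B-score over 3 SD below the library mean, with starting fluorescence within 5 SD of its mean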;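 note: negative B-score means less thallium flux so channel inhibition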
KCNK3 block – human KCNK3 channel inhibitors, primary screen, CHO cells, FluxOR thallium flux, B-score | 340,000 tested, 0.84% active | Potassium channel subfamily K member 3 (Homo sapiens), O14649 | B-score at 10 µM | FluxOR fluorescence; active compounds read low;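 active = B-score under library mean minus 4 SD, starting fluorescence ratio at most library mean plus 5 SD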;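 note: more negative B-score means stronger inhibition of thallium flux through KCNK3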
KCNQ1 act – potentiators or activators of KCNQ1 channel, primary screen, cell-based, thallium flux, high-throughput. CHO-K1 KCNQ1, thallium flux FluxOR fluorescence; active compounds read high. B-score at 10 µM. 310,000 tested, 0.35% active. AID 2648, 2010;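 active = fluorescence ratio B-score, a plate-corrected score, at least three library SD, with initial intensity B-score within 5 SD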
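Material: CHO-K1 cells stably expressing KCNQ1. Medium: assay buffer for compound exposure, DMSO matched across wells. Reagent: K+/Tl+ depolarizing stimulus. Compound dosing: single-concentration screen. Times: 37 °C overnight plating, 90-min dark dye load, 20-min compound pretreatment. Technique: FluxOR Tl+ flux fluorescence.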
KCNK9 inh conf – KCNK9 potassium channel inhibitors, confirmation, HEK293 cells, thallium flux, duplicate | shares compounds with KCNK9 inh | FluxOR thallium flux fluorescence | inhibition, % at 10 µM | 4,900 tested, 43% active;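 active = thallium signal inhibited by more than 5 SD of the compound-free buffer control wells, on both duplicate plates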;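 note: 0% = assay buffer control wells without compound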
Kir21 sel – mouse Kir2.1 channel inhibition, confirmation, selectivity assay for KCNK9 modulator project, cell-based, HEK293, thallium flux; shares compounds with KCNK9 inh; Kir2.1 cells, FluxOR thallium flux fluorescence; inhibition, % at 10 µM; 4,900 tested, 4% active; AID 492993, 2010;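 active = thallium signal drop more than 5 SD beyond the mean of the no-compound control wells, seen in both duplicate plates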;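 note: signal is fluorescence rise after thallium addition divided by baseline fluorescence; plate controls were assay buffer only for no effect and full block by chlorpromazine control for full effect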
HEK293 Tl ctr – thallium flux in non-induced HEK293 cells, confirmation, counter-screen for KCNK9 inhibitor project, cell-based, second counter screen, non-induced KCNK9-HEK293. shares compounds with KCNK9 inh. FluxOR thallium flux. inhibition, % at 10 µM. 4,900 tested, 40% active. AID 492997, 2010;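 active = thallium signal drop beyond 5 SD of the untreated control mean, on both duplicate plates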;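 note: plate controls were buffer only IC0 wells for no effect and SID17386958 at its maximal inhibitory level for full effect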
* hit, by the source's call; i = inactive; . = no result shown. The list is not random: actives were taken first. Their share in the collection is about 3.7%.

SMILES	KCNQ1 inh	Kir21 inh	hERG protect	KCNK9 inh	KCNK3 block	KCNQ1 act	KCNK9 inh conf	Kir21 sel	HEK293 Tl ctr
CCC(c1ccccc1)c1nnc(NC(=O)c2ccco2)s1 (stereo not drawn)	i	-0.12	-10	-8.7*	i	i	i	i	i
C=C1CCN([C@H](C(=O)OCc2cccc(C)c2)C(C)C)S(=O)(=O)c2ccccc21	i	-1.2	-12	-9*	i	i	46%*	i	i
COc1ccc(C(=O)NC(CC(=O)O)c2cc([N+](=O)[O-])ccc2Cl)cc1 (stereo not drawn)	i	1.9	-4	i	i	i	.	.	.
Cc1ccc(S(=O)(=O)Oc2cccc([N+](=O)[O-])c2)cc1	.	.	.	.	i	.	.	.	.
Cc1cn([C@H](C(=O)NCCCCCCCCCCC(=O)N2CCN(C(=O)OC(C)(C)C)CC2)[C@@H](C)O)nn1	.	.	.	.	i	.	.	.	.
O=C(Nc1cccc(C(F)(F)F)c1)C1(c2ccccc2)CC1	i	1.7	-11	-12*	i	i	53%*	i	37%*
CCOc1ccccc1NC1=C(Cl)C(=O)N(c2ccc(OC)cc2)C1=O	i	0.92	-12	-17*	i	i	64%*	i	42%*
Oc1ccc(/C=N/n2c(COc3ccccc3)n[nH]c2=S)cc1O	i	-0.67	-8	i	i	i	.	.	.
O=S(=O)(c1cc(Cl)cc(Cl)c1)N1CCCC1c1nc2ccccc2s1 (stereo not drawn)	i	1.1	-6	i	i	i	.	.	.
CCCNC(=O)OC[C@H]1O[C@H](CCO/N=C/[C@@H](OC)[C@H](C)/C=C/CC(=O)OC)C=C[C@@H]1Oc1ccc(OC)cc1	i	-0.82	-4	i	.	i	i	i	i
COc1ccc(-n2c(CCc3ccccc3)nnc2SCC(=O)NCc2ccccc2)cc1	i	-4.9*	-16	i	i	i	i	i	i
O=C(COc1ccc(F)cc1Cl)N(Cc1nnc(-c2ccccc2Cl)o1)C1CC1	i	-4.2	-3	i	i	i	.	.	.
COCCCNC(=S)Nc1c(C)cc(C)cc1C	i	0.01	-2	i	i	i	.	.	.
CCn1c(CCCOc2ccc(Cl)cc2Cl)nnc1SCC(=O)Nc1cc(F)ccc1C	i	0.03	-6	-9.7*	i	i	58%*	i	30%*
CN(C(=O)c1ccc(NC(=O)Cc2cccc(NC(=O)C3CCN(C(=O)c4ccccc4)CC3)c2)cc1)C1CCCC1	.	.	.	.	i	.	.	.	.
OC1CCC(NC(=S)Nc2ccc(SC(F)F)cc2)CC1 (stereo not drawn)	i	-0.51	-6	i	i	i	.	.	.
FC(F)(F)c1cccc(OCCN2CCN(Cc3ccccc3)CC2)c1	i	-1.1	-6	i	i	i	i	i	i
CCCCN(CCCC)c1ccc(C(=O)c2ccccc2C(=O)O)c(O)c1	i	1.1	-26	i	i	18*	i	i	i
CC(C)Cc1ccc(C(C)C(=O)Nc2cccnc2)cc1 (stereo not drawn)	i	2.9	-16	i	i	i	.	.	.
Cc1cc(NC(=O)c2cc([N+](=O)[O-])ccc2Cl)no1	i	-1.7	-1	i	i	i	.	.	.
O=c1[nH]cnc2c1ccn2C1OC(CO)C(O)C1O (stereo not drawn)	.	.	.	.	i	.	.	.	.
CC(=O)c1cn(CC(=O)Nc2ccccc2Cl)c2ccccc12	i	1.1	-10	i	i	i	.	.	.
O=C(NCC(c1ccco1)N1CCN(c2ccc(F)cc2)CC1)C1CCCCC1 (stereo not drawn)	i	1.2	-9	-14*	i	i	44%*	i	38%*
O=C/C(=C\Nc1ccccn1)c1nc2ccccc2o1	i	-1.2	-12	i	i	i	.	.	.
Cc1ccc(Cl)cc1N1CCN(C(c2cccnc2)c2nnnn2C2CCCCC2)CC1 (stereo not drawn)	i	0.02	-7	-13*	-11*	i	37%*	i	44%*
SMILES	KCNQ1 inh	Kir21 inh	hERG protect	KCNK9 inh	KCNK3 block	KCNQ1 act	KCNK9 inh conf	Kir21 sel	HEK293 Tl ctr
c1ccc(COc2ccc(OCCCN3CCCC3)cc2)cc1	i	-0.62	-10	i	i	i	.	.	.
O=[N+]([O-])c1c(C(Cl)Cl)nn(-c2ccccc2)c1N1CCCC1	i	-0.37	-14	i	i	i	.	.	.
CCc1cc(C(c2cccc(OC)c2)N2CCOCC2)c(NC(=O)c2ccccc2)s1 (stereo not drawn)	i	0.01	-14	i	i	i	.	.	.
Cc1ccccc1OC(C)C(=O)Nc1ccc2c(c1)OCCO2 (stereo not drawn)	i	0	-10	i	i	i	.	.	.
CCOC(=O)/C(=C\Nc1ccc(OC(F)(F)F)cc1)Sc1ncc(C(F)(F)F)cc1Cl	i	-1.4	-9	i	i	i	i	i	i
O=c1c2ccccc2nc(N2CCN(c3ccccc3)CC2)n1Cc1ccccc1	i	-1.2	-9	-13*	i	i	62%*	i	40%*
CCCn1c(-c2cccs2)nc2ccccc21	i	-0.43	-8	i	i	i	.	.	.
C=C1CC2C(=O)N(Cc3ccccc3)C(C(=O)OCC)(C(=O)OCC)C1N2C(=O)OC(C)(C)C (stereo not drawn)	i	-1.3	-9	-12*	i	i	47%*	i	37%*
CC[n+]1c(/C=C/c2ccc(N(C)C)cc2)ccc2ccccc21	i	-14*	-25	-12*	i	i	60%*	85%*	60%*
C=CCSc1nnc(NC(=O)CCN2C(=O)C3CC=CCC3C2=O)s1 (stereo not drawn)	.	.	.	.	i	.	.	.	.
